Only some compounds are listed: those with a hit (about 4.8% of all), similar ones and a draw of the others.
GPR7 antagonist – blocks human GPR7 receptor signaling; P48145; GPR7-expressing cells, fluorescence antagonist assay; inhibition, % at 4.4 µM; 290,000 tested, 1.1% active; AID 1861; in the data active = inhibition above about 16%, passing the limit was not always enough;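 note: cells stimulated with the agonist NPW; 0% = agonist with vehicle and 100% = vehicle without agonist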
Target sequence (P48145 whole entry, looked up): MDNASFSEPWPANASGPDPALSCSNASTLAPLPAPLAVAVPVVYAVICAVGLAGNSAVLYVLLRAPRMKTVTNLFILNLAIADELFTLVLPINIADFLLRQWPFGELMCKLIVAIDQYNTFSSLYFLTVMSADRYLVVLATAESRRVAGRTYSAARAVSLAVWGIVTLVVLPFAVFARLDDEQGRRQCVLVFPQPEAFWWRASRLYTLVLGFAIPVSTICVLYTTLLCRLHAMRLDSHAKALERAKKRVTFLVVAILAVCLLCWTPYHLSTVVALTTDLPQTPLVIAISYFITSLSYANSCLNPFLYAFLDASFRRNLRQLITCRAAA
HSF-1 act – increases HSF-1 driven luciferase reporter signal; AID 504408; 300,000 tested, 1.7% active; activation, % at 9 µM; NIH3T3-HGL HSF-1 luciferase reporter, MG132, 8 h; 100% = twice DMSO control signal;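 active = mean replicate activation of at least 50% with a set share of replicates each reaching 50%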;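 note: 0% = median of the neutral control wells and 100% = twice that signal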
T cruzi inh – blocks replication of Trypanosoma cruzi | T. cruzi beta-gal in NIH3T3, luminescence, 90 h | inhibition, % (test concentration not listed) | 300,000 tested, 1.4% active;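 active = mean inhibition across valid replicates above about 55%, limit read from the data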;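 note: signal also drops with host cell toxicity which is not excluded here; 0% = plate median of DMSO wells and 100% = zero luminescence signal; higher percent means less beta-gal luminescence so fewer parasites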
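System: mouse NIH/3T3 fibroblasts infected with β-gal-expressing T. cruzi Tulahuen C4 / Input: NIH/3T3 cells, 5,000 per well / Buffer or medium: Low-serum DMEM with 2% FBS / Probe or stimulus: 5000 reporter trypomastigotes per well / Schedule: ≥90 h infection period, 3 h prior cell attachment / Measured by: GalScreen luminescence, 60 min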
697 NFkB inh – inhibitors of the PMA/ionomycin-induced NF-kB reporter in 697 B cells. 697 B-cell NF-kB luciferase reporter, 16 h. inhibition, % at 4 µM. 330,000 tested, 0.33% active. AID 435022; in the data active = inhibition above about 35%
HSF1 inhib – HSF1 inhibition; AID 2098; NIH3T3-HGL HSE-luciferase, MG132-induced, luminescence 8 h; active compounds read low; activity change, negative = inhibition, % at 7.5 µM (by protocol); 300,000 tested, 0.77% active;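 active = more than half of replicate wells show activity change below -50%, luminescence cut by over half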;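 note: luciferase reports HSF-1 transcriptional activity via heat shock element; 0% = median of DMSO wells and -100% = zero luminescence signal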
Jurkat NFkB inh – inhibitors of the PMA/ionomycin-induced NF-kB reporter in Jurkat cells; PMA/ionomycin-induced NF-kB luciferase reporter, luminescence; inhibition, % at 4 µM; 330,000 tested, 0.53% active; in the data active = inhibition above about 50%
GPR7 antag cf – confirmation of human GPR7 antagonists | shares compounds with GPR7 antagonist | GPR7-expressing cells, calcium fluorescence antagonist mode | inhibition, % at 4.4 µM | 2,400 tested, 52% active | AID 1952; in the data active = inhibition above about 24%;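 note: stimulated with the GPR7 agonist NPW; 0% = agonist plus vehicle and 100% = vehicle alone without agonist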
MCHR1 antag – MCHR1 (human) antagonism in GPR7 counter-screen; shares compounds with GPR7 antagonist; MCHR1-expressing cells, fluorescence antagonist assay; inhibition, % at 4.4 µM; 2,400 tested, 62% active; AID 2148; in the data active = inhibition above about 22%;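 note: 0% = vehicle with agonist and 100% = vehicle without agonist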
Numbers without * were called inactive; · = not tested or not shown.

SMILES	GPR7 antagonist	HSF-1 act	T cruzi inh	697 NFkB inh	HSF1 inhib	Jurkat NFkB inh	GPR7 antag cf	MCHR1 antag
COCCn1nnnc1C(C(C)C)N(Cc1ccccc1)Cc1cc2cc(OC)ccc2[nH]c1=O (stereo not drawn)	0	·	·	·	·	·	·	·
C=C(C)C1CC=C(C)/C(=N\NC(=O)CCC(=O)Nc2ccc(C)c(C)c2)C1 (stereo not drawn)	-7	11	-3	19	-1	0	·	·
CCCCn1c(N)c(N(CC)C(=O)CSc2nnnn2-c2cc(C)ccc2C)c(=O)[nH]c1=O	23*	15	-3	20	0	-1	-9	-10
O=C(c1cc2sccc2n1Cc1ccc(F)cc1)N1CCN(c2nc3ccccc3s2)CC1	32*	-6	41	-44	1	34	28*	38*
O=C(CCN1C(=O)COc2ccccc21)NCc1cccnc1	28*	-5	-11	16	-2	5	-4	21
NS(=O)(=O)c1cccc(NC(=O)COC(=O)CCC(=O)c2cccs2)c1	·	·	·	1	·	-3	·	·
Cc1ccc2c(c1)N(C(=O)CCC(=O)N1CCN(c3ccccn3)CC1)CC(C)O2 (stereo not drawn)	31*	7	5	1	-3	5	6	5
Cc1cccc(C)c1NC(=O)C1C2C=CC(C2)C1C(=O)O (stereo not drawn)	-7	-1	-7	-7	-3	3	·	·
O=C(COC(=O)c1ccc(Cl)nc1)NCCc1ccccc1	·	·	·	8	·	7	·	·
O=C1CCC(C(=O)N(Cc2ccco2)C2(C(=O)NC3CCCC3)CCCCC2)N1 (stereo not drawn)	28*	-10	-9	8	3	-6	22	17
Cc1ccccc1N(CC(=O)NC1CCCCC1)C(=O)CCCC(=O)Nc1ccccn1	38*	-2	1	-4	4	23	33*	18
c1ccc(-c2cnc(-c3ccccn3)nn2)cc1	·	47	-11	-157	27	-114	·	·
C=CCc1cccc([C@@H]2[C@@H](C)CC[C@H]3C(=O)N4[C@@H](c5cc(OC)c(OC)c(OC)c5)c5[nH]c6ccccc6c5C[C@H]4C(=O)N23)c1	33*	-5	47	12	-1	21	8	6
CCc1ccc(Cn2nnc(C(=O)NCc3ccccc3OC)c2N)cc1	25*	-2	-2	7	3	3	-1	-2
Cc1ccc2cccc(OCC(=O)N(C)CC(=O)Nc3ccc(F)cc3)c2n1	·	·	·	11	·	19	·	·
O=C(c1ccccc1)c1ccc(Sc2ccc([N+](=O)[O-])cc2)cc1	22*	3	40	18	3	22	22	53*
CCCCOC(=O)C1=C(N)N2C(=O)C(C)SC2=C(C(=O)OCC)C1c1ccc(O)c(OC)c1 (stereo not drawn)	-9	-14	-2	8	5	-11	·	·
COc1ccc2nc(NC(=O)c3ccc([N+](=O)[O-])o3)sc2c1	-13	132*	41	-64	100	-19	·	·
CCOC(=O)Nc1ccc2c(c1)N(C(=O)CN(CC)CC)c1ccccc1CC2	-8	-35	13	-9	-18	-1	·	·
CCC(C)NCCCOc1ccc(Cl)cc1C(C)(C)C (stereo not drawn)	-2	-19	25	-5	-4	-2	·	·
O=C(/C=C/c1ccc(Cl)cc1)Nc1ccc(CN2CCOCC2)cc1	28*	2	-2	-30	-7	30	36*	55*
CC(C)C[C@H]1CN=C(Nc2ccccc2)N1CCCC1CCCC1	46*	-4	42	-1	4	22	49*	36*
CCOc1ccc(C(=O)Nc2cccc3ncccc23)cc1Br	26*	3	4	3	-4	4	3	9
CCCN(CC(=O)Nc1ccc(F)c(F)c1F)CC(=O)Nc1c(Cl)cccc1Cl	22*	7	14	18	1	-3	25*	25*
Cc1ccc(NC(=O)Nc2ccc(F)cc2)cc1Cl	28*	16	49	-72	6	-70	9	52*
SMILES	GPR7 antagonist	HSF-1 act	T cruzi inh	697 NFkB inh	HSF1 inhib	Jurkat NFkB inh	GPR7 antag cf	MCHR1 antag
CC(C)(CO)NC(=O)Nc1ccc(Cl)c(Cl)c1	26*	11	5	-10	6	-15	-6	10
CC1CC(C)(C)NC(=S)N1CCCC(=O)Nc1ccc2c(c1)OCCO2 (stereo not drawn)	-12	-35	-7	-8	-24	-47	·	·
CC(=O)N1CCN(C(=O)COC(=O)/C=C/c2ccc(C(F)(F)F)cc2)CC1	·	·	·	-1	·	45	·	·
CSc1nnc(C)c(/C=C/NOCc2ccc(Cl)cc2)n1	15	18	-4	4	10	13	·	·
CC(=O)Nc1ccc2c(c1)C(=O)c1ccccc1C2=O	-3	30	-4	-125	25	-122	·	·
Cc1cc(C)nc(/N=C(\N)Nc2ccc(SC(F)F)cc2)n1	64*	3	6	4	1	20	68*	78*
Cc1ccc2nc(=O)c(NNc3ccccc3)cnc2c1	11	22	-16	-39	13	-42	·	·
Cc1cc(NCCCN2CCOCC2)n2ncc(-c3ccccc3)c2n1	4	-27	29	-112	-12	-147	·	·
COc1cc(NC(=O)Nc2cccc([N+](=O)[O-])c2)cc(OC)c1	28*	·	35	25	·	-1	5	74*
CCCCCC/C=C/c1ccc([C@H]2[C@H]3C=CC[C@@H](C)[C@@H]3C(=O)N2Cc2ccccc2)c(F)c1	·	0	-11	14	13	9	·	·
O=C(O)C1CSC2(c3ccc(Br)cc3)CCC(=O)N12 (stereo not drawn)	-5	7	-8	16	-1	-4	·	·
Cc1cc(C)c(S(=O)(=O)N(C)c2ccccc2)c(C)c1	0	-1	23	4	5	15	·	·
FC(F)(F)c1cccc(-c2nc3nc(Cl)c(Cl)nc3[nH]2)c1	25*	39	-2	-12	6	-37	37*	48*
Cc1ccccc1NC1=C(Cl)C(=O)N(C2CCCCC2)C1=O	-8	1	-23	6	-3	13	·	·
Cc1cc(OCCn2cnc3ccccc3c2=O)ccc1[N+](=O)[O-]	9	10	4	-36	3	2	·	·
